Assay outcomes: PubChem BioAssay, several laboratories
RGS4 act – RGS4 potentiators or activators, primary screen, cell-based, HEK293 M3R inducible RGS4, calcium flux | carbachol calcium flux Fluo4; stronger effect = lower value | B-score at 10 µM | 0.92% of 310,000 active;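 active = B-score of the integrated calcium signal more than 4 SD below the library mean, with starting fluorescence not abnormally high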;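 also: negative B-score means reduced calcium response which marks RGS4 activation or potentiation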
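Also added: carbachol at ECmax as muscarinic agonist stimulus; Assay system: HEK293 cells with stable M3R and inducible RGS4; Timing: overnight RGS4 induction, 30 min dye load 37 °C, 20 min compound RT; Measured by: Fluo4-AM (2 µM) calcium-flux fluorescence, kinetic read.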
MrgX1 antagonist – antagonists of human MrgX1 receptor, primary screen, HEK293 cells, Fluo-4 calcium flux; AID 588676, 2011; 1.3% of 310,000 active; BAM8-22 antagonism; stronger effect = lower value; B-score at 10 µM;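 active = calcium-response B-score plate-corrected more than 3 library SD below zero, starting fluorescence within 5 deviations, no agonist response on first addition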;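 also: peak minus trough fluorescence over baseline after final BAM8-22 challenge near maximal dose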
Target sequence (Q96LB2 whole entry, looked up): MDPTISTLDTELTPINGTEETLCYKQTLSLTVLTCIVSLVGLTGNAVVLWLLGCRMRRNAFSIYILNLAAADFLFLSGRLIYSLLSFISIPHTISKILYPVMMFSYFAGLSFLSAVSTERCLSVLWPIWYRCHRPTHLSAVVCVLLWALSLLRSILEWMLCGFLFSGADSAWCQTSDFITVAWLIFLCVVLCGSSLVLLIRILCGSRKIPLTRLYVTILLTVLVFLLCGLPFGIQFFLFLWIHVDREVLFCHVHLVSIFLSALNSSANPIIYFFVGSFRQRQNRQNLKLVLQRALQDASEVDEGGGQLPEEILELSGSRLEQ
PHOSPHO1 block – PubChem AID 1565. recombinant PHOSPHO1, absorbance phosphatase assay. inhibition, % at 13.3 µM. 1.1% of 290,000 active; in the data active = inhibition above about 60%
Target sequence (Q8TCT1 whole entry, looked up): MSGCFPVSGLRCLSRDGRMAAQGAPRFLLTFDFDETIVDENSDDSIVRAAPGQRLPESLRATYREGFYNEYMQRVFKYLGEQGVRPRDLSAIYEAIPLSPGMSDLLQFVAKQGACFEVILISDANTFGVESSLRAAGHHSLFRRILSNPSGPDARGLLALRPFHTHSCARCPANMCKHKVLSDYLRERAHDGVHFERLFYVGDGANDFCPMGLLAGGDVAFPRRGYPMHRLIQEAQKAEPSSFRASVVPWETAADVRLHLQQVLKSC
MrgX1 agonist – agonists of human MrgX1 receptor, primary screen, HEK293 cells, Fluo-4 calcium flux. Mas-related G-protein coupled receptor member X1 (Homo sapiens), Q96LB2. Fluo-4 calcium fluorescence, agonist mode; stronger effect = higher value. B-score at 10 µM. 0.44% of 310,000 active;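 active = calcium response B-score plate-corrected fluorescence ratio at least 3 library SD, with starting fluorescence B-score inside 5 SD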
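Material: MrgX1-expressing HEK293 cells / Dosing: compound as first of three additions / Incubation: overnight seeding, then 1 h dark dye loading / Signal: Fluo-4 NW calcium fluorescence / Evaluation: B-scored fluorescence response ratio / Benchmarks: positive and negative control wells on each plate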
MrgX1 allo act – positive allosteric modulators of MrgX1, primary screen, HEK293 cells, Fluo-4 calcium flux; Mas-related G-protein coupled receptor member X1 (Homo sapiens), Q96LB2; FDSS; stronger effect = higher value; B-score at 10 µM; 0.63% of 310,000 active; AID 588675, 2011;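 active = plate-corrected calcium response at least 3 library SD above typical, normal starting fluorescence, not activating the receptor alone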;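 also: compound read alongside a low EC10 to EC30 dose of BAM8-22 agonist; peak minus trough fluorescence over baseline measured at the second addition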
RGS4 inh – RGS4 inhibitors, primary screen, cell-based, HEK293 M3R inducible RGS4, calcium flux; Regulator of G-protein signaling 4 (Homo sapiens), P49798; Fluo-4 calcium flux; stronger effect = higher value; triggered by carbachol at its EC20; B-score at 10 µM; 0.45% of 310,000 active; AID 463165, 2010;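 active = B-score, a plate-corrected calcium signal, over three deviations above library mean, with baseline fluorescence within five deviations of library mean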;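 also: RGS4 expression induced by doxycycline in cells with stable M3 receptor; B-score is computed from the integrated fluorescence ratio over baseline after carbachol; higher B-score means a larger calcium signal and so more RGS4 inhibition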
Target sequence (P49798 whole entry, looked up): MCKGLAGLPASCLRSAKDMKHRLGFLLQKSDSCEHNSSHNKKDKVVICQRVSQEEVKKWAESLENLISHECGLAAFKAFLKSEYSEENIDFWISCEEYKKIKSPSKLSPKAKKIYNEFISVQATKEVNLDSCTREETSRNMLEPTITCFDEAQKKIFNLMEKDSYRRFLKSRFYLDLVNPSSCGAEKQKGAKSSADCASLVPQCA
MrgX1 ag reconf – MrgX1 receptor agonists, duplicate retest, confirmation, HEK293 cells, Fluo-4 calcium flux. shares compounds with MrgX1 agonist. Fluo-4 calcium fluorescence, FDSS. activation, % at 10 µM. 78% of 600 active;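 active = calcium signal rise, corrected for plate position, at least 3 library SD high, with starting brightness within 5 such deviations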
HEK293 Ca flux – nonspecific calcium signal in parental HEK293, confirmation, counter-screen for MrgX1 antagonist project, parental HEK293 cells, Fluo-4 calcium flux; 2% of 4,000 active; shares compounds with MrgX1 antagonist; Fluo-4 calcium fluorescence, FDSS; fluorescence ratio F(max-min)/F0 at 10 µM;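 active = duplicate-averaged calcium fluorescence ratio at least three times the standard deviation of buffer wells, a nonspecific response in parental cells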
HEK293 Ca counter – calcium response in parental HEK293 cells, primary screen, counter-screen for MrgX1 allosteric activator project, cell-based, Fluo-4 calcium flux, duplicate | shares compounds with MrgX1 antagonist | Fluo-4 fluorescence ratio; stronger effect = higher value | fluorescence ratio F(max-min)/F0 at 10 µM | 0.4% of 4,000 active | AID 624114, 2012;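 active = calcium fluorescence ratio, averaged over duplicates, at least 3 SD of the buffer-well ratio, meaning a nonspecific response in receptor-free cells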;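 also: untransfected parental HEK293 lacking MrgX1 used as counterscreen for MrgX1 allosteric activators; fluorescence change taken during the second addition on a kinetic imager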
HEK293 Ca cntr2 – calcium response in parental HEK293 cells, primary screen, counter-screen for MrgX1 agonist project, cell-based, Fluo-4 calcium flux, duplicate, agonist mode | shares compounds with MrgX1 antagonist | Fluo-4 calcium fluorescence (FDSS); stronger effect = higher value | fluorescence ratio F(max-min)/F0 at 10 µM | 8.7% of 4,000 active;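 active = calcium fluorescence ratio at least three times the spread of buffer wells, meaning a non-specific response in parental cells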
Of the large screens only hits and unclear results are named; the others gave an inactive call (follow-up assays come after a bar, where shown). Hits are enriched below; roughly 4.5% of the tested compounds scored in any of these assays.

O=C(Cc1ccc(Cl)cc1)Nc1ccc(C(=O)N2CCOCC2)cc1	none
CC(=O)NC12CC3CC(C1)CC(C(=O)N1CCN(S(=O)(=O)c4ccc(C(C)C)cc4)CC1)(C3)C2	none (no result: PHOSPHO1 block)
COCc1c(C(=O)N/N=C(/C)c2ccc(OCc3ccccc3)cc2)nnn1-c1nonc1N	none
CC(C)N1CCc2c(sc(NC(=O)c3ccc4ccccc4c3)c2C(N)=O)C1	none
C=CCNC(=S)Nc1ccc(Cl)c(S(=O)(=O)N2CCOCC2)c1	none
C=C1C(=O)O[C@H]2C[C@]3(C)C([C@@H](OC(=O)/C(C)=C/C)[C@H]12)[C@](C)(O)CC[C@H]3O (stereo partly drawn)	none
c1csc(C2C3=C(Nc4ncnn42)c2ccccc2OC3)c1 (stereo not drawn)	MrgX1 agonist 31 | MrgX1 ag reconf 122% | HEK293 Ca flux inactive | HEK293 Ca counter inactive | HEK293 Ca cntr2 inactive
O=C(CCc1ccccc1)NNC(=S)NC(=O)c1ccc(Cl)cc1	PHOSPHO1 block 94.6, MrgX1 agonist 141 | MrgX1 ag reconf 695.6% | HEK293 Ca flux inactive | HEK293 Ca counter inactive | HEK293 Ca cntr2 126
Nc1nc(Cl)nc(N(c2ccccc2)c2ccccc2)n1	none
CCCn1c(NCc2ccccn2)nc2ccccc21	none
CC(C)(C)Nc1c2ccccc2nc2ccccc12	MrgX1 agonist 35 | MrgX1 ag reconf 157% | HEK293 Ca flux inactive | HEK293 Ca counter inactive | HEK293 Ca cntr2 inactive
CC1Cc2ccccc2N1Cc1cc(=O)n2ccsc2n1 (stereo not drawn)	none (no result: RGS4 act, RGS4 inh)
Cc1ccc(NC(=O)CCl)cc1S(=O)(=O)N1CCCCCC1	MrgX1 agonist 29 | MrgX1 ag reconf 169% | HEK293 Ca flux inactive | HEK293 Ca counter inactive | HEK293 Ca cntr2 inactive
O=C1C(=O)N(Cc2cccs2)c2ccccc21	MrgX1 agonist 33 | MrgX1 ag reconf 185% | HEK293 Ca flux inactive | HEK293 Ca counter inactive | HEK293 Ca cntr2 inactive
CCSc1nnc(-c2cc(Br)ccc2N=Cc2c(C)[nH]n(-c3ccccc3)c2=O)c(=O)[nH]1	MrgX1 agonist 71.3 | MrgX1 ag reconf 108.6% | HEK293 Ca flux inactive | HEK293 Ca counter inactive | HEK293 Ca cntr2 61
Cc1cc(N2CCOCC2)nc(N)n1	MrgX1 agonist 73 | MrgX1 ag reconf 275% | HEK293 Ca flux inactive | HEK293 Ca counter inactive | HEK293 Ca cntr2 78
Cc1ccc(S(=O)(=O)N2CCC(C(=O)OC(C)C(=O)NCc3ccccc3)CC2)cc1C (stereo not drawn)	none
COc1cccc(C(=O)NC(=S)Nc2ccc(N3CCCC3)cc2)c1	none
O=C(COC(=O)CCc1nc2ccccc2c(=O)[nH]1)Nc1ccccc1Cl	none
N#Cc1ccc(-c2cccnc2)nc1SCC(=O)c1ccccc1	MrgX1 agonist 30.5 | MrgX1 ag reconf 196.7% | HEK293 Ca flux inactive | HEK293 Ca counter inactive | HEK293 Ca cntr2 inactive
CCc1cccc(C)c1NC(=S)N1CCCCC1c1cccnc1 (stereo not drawn)	MrgX1 agonist 28 | MrgX1 ag reconf 100% | HEK293 Ca flux inactive | HEK293 Ca counter inactive | HEK293 Ca cntr2 48
Cc1onc(-c2ccccc2)c1C(=O)NNC(=S)NC(=O)/C=C/c1ccccc1	MrgX1 agonist 95 | MrgX1 ag reconf 455% | HEK293 Ca flux inactive | HEK293 Ca counter inactive | HEK293 Ca cntr2 72
CCc1csc(CCNC(=O)C2CCC(=O)N(CCc3cccc(F)c3)C2)n1 (stereo not drawn)	none
Cc1ccc(N/C(N)=N/c2nc(C)cc(C)n2)cc1	MrgX1 agonist 124 | MrgX1 ag reconf 431.7% | HEK293 Ca flux inactive | HEK293 Ca counter inactive | HEK293 Ca cntr2 97.2
COc1cc2[nH]c(C(=O)N3CCN(c4ccc(F)cc4)CC3)cc2c(OC)c1OC	none
C#CCOCCOCCOCCNc1nc(N2CCN(C(=O)[C@H](CCC(=O)O)n3cc(C(N)CC(C)C)nn3)CC2)nc(N2CCN(C(=O)[C@H](Cc3cc4ccccc4[nH]3)n3cc(C(N)CC(C)C)nn3)CC2)n1 (stereo partly drawn)	none
COc1ccc(-n2c(O)c(/C=N/NS(=O)(=O)c3ccc(C)cc3)c3ccccc3c2=O)cc1OC	RGS4 act -7, MrgX1 agonist 86 | MrgX1 ag reconf 199% | HEK293 Ca flux inactive | HEK293 Ca counter inactive | HEK293 Ca cntr2 67
Cc1ccccc1-n1c(CSC(=N)N)nc2ccccc2c1=O	MrgX1 agonist 42.9 | MrgX1 ag reconf 220.8% | HEK293 Ca flux inactive | HEK293 Ca counter inactive | HEK293 Ca cntr2 inactive
Cc1cc(C)c2c(n1)sc1c(-c3ccccc3)c(C#N)c(N)nc12	none
Cc1cccc(N/C(N)=N/c2nc(C)cc(C)n2)c1	MrgX1 agonist 69 | MrgX1 ag reconf 358.4% | HEK293 Ca flux inactive | HEK293 Ca counter inactive | HEK293 Ca cntr2 75.8
C=CCNC(=O)CSc1nc2cc(C(=O)OCC)ccc2n1CC	none
COc1ccc(N2CCN(C3CCCN(C(=O)C4=C(C)OCCO4)C3)CC2)cc1 (stereo not drawn)	none
COc1ccc(C(=O)COC(=O)c2ccc(OC)c(OC)c2)cc1OC	none
CCCc1nc2ccccc2c(=O)n1/N=C/c1c(C)[nH]n(-c2ccc(C)cc2)c1=O	MrgX1 agonist 78 | MrgX1 ag reconf 320% | HEK293 Ca flux inactive | HEK293 Ca counter inactive | HEK293 Ca cntr2 91
Cc1cc(C)nc(/N=C(\N)Nc2ccc(C(C)C)cc2)n1	MrgX1 agonist 32.5 | MrgX1 ag reconf 118.8% | HEK293 Ca flux inactive | HEK293 Ca counter inactive | HEK293 Ca cntr2 inactive
Cc1ccc(-n2ncc3c(SCc4ccccn4)ncnc32)c(C)c1	none
COC(=O)c1ccc(COC(=O)CNC(=O)CNC(=O)c2ccc(OC)cc2)cc1	none (no result: PHOSPHO1 block)
O=C(Nc1ccc(C(=O)N2CCCC2)cc1)c1ccccc1Br	none
O=C1Nc2ccccc2C(=O)C1(Cl)Cc1ccccc1 (stereo not drawn)	MrgX1 agonist 32 | MrgX1 ag reconf 199% | HEK293 Ca flux inactive | HEK293 Ca counter inactive | HEK293 Ca cntr2 inactive
